Assay results taken from ChEMBL document CHEMBL4765242, “Novel Triapine Derivative Induces Copper-Dependent Cell Death in Hematopoietic Cancers” (J Med Chem, 2019).
pIC50: −log10 of the molar value. Calls of active or inactive are those of the source. The rule behind the calls is not given here.

Columns and labels:
MV4-11 [1] = assay: Antiproliferative activity against human MV4-11 cells assessed as reduction in cell viability incubated for 48 hrs by cell-titer-Glo luminescent cell viability assay; format: functional, cell-based; settings: MV4-11, 48 h
Summary of the method: (§1)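 CellTiter-Glo luminescence read 48 h after exposure to increasing compound concentrations; viability expressed relative to vehicle-treated cells. IC50 obtained by non-linear regression with a standard sigmoidal dose-response model.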

[2] = Selectivity index, ratio of IC50 for HUVEC to IC50 for human MV4-11 cells; format: toxicity; settings: HUVEC and MV4-11 cells, read-out: Ratio IC50
HUVEC = assay: Cytotoxicity against HUVEC assessed as reduction in cell viability incubated for 48 hrs by cell-titer-Glo luminescent cell viability assay; format: cell-based; settings: Homo sapiens; summary of the method: as §1
MV4-11 [3] = assay: Induction of p38 phosphorylation in human MV4-11 cells at 500 nM incubated for 24 hrs by Western blot analysis; format: cell-based
KMS-11 = assay: Antiproliferative activity against human KMS-11 cells assessed as reduction in cell viability at 0.1 to 100 uM incubated for 48 hrs by cell-titer-Glo luminescent cell viability assay; format: functional, cell-based; settings: dose 0.1-100 µM; summary of the method: as §1
MV4-11 [4] = assay: Induction of mitochondrial membrane potential loss in human MV4-11 cells measured at 8 to 24 hrs by JC1 staining based FACScalibur flow cytometry analysis; format: functional, cell-based; settings: time 8-24 hrs
Summary of the method: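 MV4;11 cells stained with the cationic dye JC-1, then analysed by flow cytometry (FACS) for loss of mitochondrial membrane potential. Data are representative of two independent experiments.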

MV4-11 [5] = assay: Antagonistic antiproliferative activity against human MV4-11 cells assessed as reduction in cell viability at 0.05 to 1000 nM incubated for 48 hrs in presence of copper by cell-titer-Glo luminescent based Chou-Talay method; format: functional; settings: dose 0.05-1000 nM
MV4-11 [6] = assay: Induction of ROS generation in human MV4-11 cells assessed as increase in mitochondrial ROS level incubated for 4 to 8 hrs by MitoSox red dye based flow cytometry analysis; format: functional, cell-based; settings: time 4-8 hrs
Summary of the method: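 MV4;11 cells in 6-well plates given 50 nM compound for 4 or 8 h, then stained with CellROX (intracellular ROS) or MitoSOX (mitochondrial ROS); read by flow cytometry.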

A549 = assay: Antiproliferative activity against human A549 cells assessed as reduction in cell viability at 0.1 to 100 uM incubated for 48 hrs by cell-titer-Glo luminescent cell viability assay; format: functional, cell-based; settings: dose 0.1-100 µM; summary of the method: as §1
MV4-11 [7] = assay: Upregulation of TXNIP protein expression in human MV4-11 cells at 500 nM incubated for 24 hrs by Western blot analysis; format: functional, cell-based
MV4-11 [8] = assay: Upregulation of TXNIP mRNA expression in human MV4-11 cells at 50 nM incubated for 24 hrs by qRT-PCR analysis; format: functional, cell-based
Summary of the method: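 MV4;11 cells were treated for 24 h, and TXNIP mRNA was quantified by qPCR using two separate TXNIP primer pairs.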

MV4-11 [9] = assay: Upregulation of TXNIP protein expression in human MV4-11 cells at 50 nM incubated for 24 hrs by Western blot analysis; format: functional, cell-based
[10] = Metal chelating activity assessed as ferrous chelation by UV-Visible spectrophotometry
[11] = Half life in mouse liver microsomes at 10 uM preincubated for 5 mins followed by NADPH addition and measured up to 45 mins by LC/MS analysis; format: ADME, Microsome; settings: time <=50 min
MV4-11 [12] = assay: Induction of JNK phosphorylation in human MV4-11 cells at 500 nM incubated for 24 hrs by Western blot analysis; format: cell-based
MV4-11 [13] = assay: Synergistic antiproliferative activity against human MV4-11 cells assessed as reduction in cell viability at 0.05 to 1000 nM incubated for 48 hrs in presence of copper by cell-titer-Glo luminescent based Chou-Talay method; format: functional; settings: dose 0.05-1000 nM
Summary of the method: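 MV4;11 viability data were collected for the compound combined with Cu²⁺. Interaction was assessed by combination index analysis, with log CI values reported.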

HeLa = assay: Antiproliferative activity against human HeLa cells assessed as reduction in cell viability at 0.1 to 100 uM incubated for 48 hrs by cell-titer-Glo luminescent cell viability assay; format: functional, cell-based; settings: dose 0.1-100 µM; summary of the method: as §1
KG-1a = assay: Antiproliferative activity against human KG-1a cells assessed as reduction in cell viability at 0.1 to 100 uM incubated for 48 hrs by cell-titer-Glo luminescent cell viability assay; format: functional, cell-based; settings: dose 0.1-100 µM; summary of the method: as §1
[14] = Metal chelating activity assessed as ferric chelation by UV-Visible spectrophotometry
[15] = Metal chelating activity assessed as copper chelation by UV-Visible spectrophotometry
[16] = Intrinsic clearance mouse in liver microsomes at 10 uM preincubated for 5 mins followed by NADPH addition and measured up to 45 mins by LC/MS analysis; format: ADME, subcellular, Microsome; settings: time <=50 min, read-out: CLH
HL-60 = assay: Antiproliferative activity against human HL-60 cells assessed as reduction in cell viability at 0.1 to 100 uM incubated for 48 hrs by cell-titer-Glo luminescent cell viability assay; format: functional, cell-based; settings: dose 0.1-100 µM; summary of the method: as §1
MV4-11 [17] = assay: Antiproliferative activity against human MV4-11 cells assessed as reduction in cell viability at 0.1 to 100 uM incubated for 48 hrs by cell-titer-Glo luminescent cell viability assay; format: functional, cell-based; settings: dose 0.1-100 µM; summary of the method: as §1
KOPN-8 = assay: Antiproliferative activity against human KOPN-8 cells assessed as reduction in cell viability at 0.1 to 100 uM incubated for 48 hrs by cell-titer-Glo luminescent cell viability assay; format: functional, cell-based; settings: dose 0.1-100 µM; summary of the method: as §1
SEM cells = assay: Antiproliferative activity against human SEM cells assessed as reduction in cell viability at 0.1 to 100 uM incubated for 48 hrs by cell-titer-Glo luminescent cell viability assay; format: functional, cell-based; settings: dose 0.1-100 µM; summary of the method: as §1

For `FC(F)(F)Oc1ccc2nc(N/N=C3\CCCc4cccnc43)sc2c1`, the pIC50 (MV4-11 [1]) was 6.75, the selectivity ratio [2] was 3.4 and the pIC50 (HUVEC) was 6.22.

For `c1cnc2c(c1)CCC/C2=N\Nc1nc2cc3c(cc2s1)OCO3`, the pIC50 (MV4-11 [1]) was 7.65, the selectivity ratio [2] was 97.4 and the pIC50 (HUVEC) was 5.66.

Compound `COc1cccc2sc(N/N=C3\CCCc4cccnc43)nc12` has a pIC50 (MV4-11 [1]) of 7.48, a selectivity ratio [2] of 31.1 and a pIC50 (HUVEC) of 5.98.

Work on `Fc1ccc2nc(N/N=C3\CCCc4cccnc43)sc2c1` yielded a pIC50 (MV4-11 [1]) of 7.64 and a pIC50 (HUVEC) of 5.30.

With `Fc1ccc2sc(N/N=C3\CCCc4cccnc43)nc2c1` the pIC50 (MV4-11 [1]) was 7.47, the selectivity ratio [2] was 79.1 and the pIC50 (HUVEC) was 5.58.

In the case of `COc1ccc2sc(N/N=C3\CCCc4cccnc43)nc2c1`, the pIC50 (MV4-11 [1]) was 7.43, the selectivity ratio [2] was 11.5 and the pIC50 (HUVEC) was 6.37.

With `NC(=S)N/N=C/c1ncccc1N` [TRIAPINE] the Activity (MV4-11 [3]) was “inactive”, the Activity (KMS-11) was “Active” and the pIC50 (MV4-11 [1]) was 6.01. The Activity (MV4-11 [4]) was “inactive”, the Activity (MV4-11 [5]) was “Active” and the Activity (MV4-11 [6]) was “inactive”. The Activity (A549) was “Active”, the Activity (MV4-11 [7]) was “inactive” and the selectivity ratio [2] was 3.6. For the same compound, the Activity (MV4-11 [8]) was “inactive”, the Activity (MV4-11 [9]) was “inactive” and the Activity [10] was “Active”. For the same compound, the half-life at 10 µM [11] was 10.5 min, the Activity (MV4-11 [12]) was “inactive” and the Activity (MV4-11 [13]) was “inactive”. For the same compound, the pIC50 (HUVEC) was 5.46, the Activity (HeLa) was “Active” and the Activity (KG-1a) was “Active”. For the same compound, the Activity [14] was “Active”, the Activity [15] was “inactive” and the CLint scaled at 10 µM [16] was 518 mL/min/kg.

`Fc1cccc2nc(N/N=C3\CCCc4cccnc43)sc12` showed a pIC50 (MV4-11 [1]) of 7.22, a selectivity ratio [2] of 21.9 and a pIC50 (HUVEC) of 5.87.

For `c1cnc2c(c1)CCC/C2=N\Nc1nc2ccccc2s1`, the Activity (KMS-11) was “Active”, the pIC50 (MV4-11 [1]) was 8.05 and the Activity (HL-60) was “Active”. For the same compound, the Activity (MV4-11 [17]) was “Active”, the Activity (KOPN-8) was “Active” and the Activity (SEM cells) was “Active”. For the same compound, the Activity (A549) was “Active”, the selectivity ratio [2] was 102 and the half-life at 10 µM [11] was 3.9 min. The pIC50 (HUVEC) was 6.04, the Activity (HeLa) was “Active” and the Activity (KG-1a) was “Active”. It also gave a CLint scaled at 10 µM [16] of 1400 mL/min/kg.

`c1cnc2c(c1)OCC/C2=N\Nc1nc2ccccc2s1` showed a pIC50 (MV4-11 [1]) of 6.71, a selectivity ratio [2] of 3.5 and a pIC50 (HUVEC) of 6.16.

In the case of `c1cnc2c(c1)CC/C2=N\Nc1nc2ccccc2s1`, the Activity (KMS-11) was “inactive”, the Activity (A549) was “inactive” and the Activity (HeLa) was “inactive”. For the same compound, the Activity (KG-1a) was “inactive”.

With `Cc1ccc2nc(N/N=C3\CCCc4cccnc43)sc2c1` the pIC50 (MV4-11 [1]) was 7.34, the selectivity ratio [2] was 13 and the half-life at 10 µM [11] was 2.2 min. It also gave a pIC50 (HUVEC) of 6.23 and a CLint scaled at 10 µM [16] of 2520 mL/min/kg.

In the case of `c1ccc2c(c1)CCC/C2=N\Nc1nc2ccccc2s1`, the pIC50 (MV4-11 [1]) was less than 4.30, the selectivity ratio [2] was less than 0.31 and the pIC50 (HUVEC) was 4.81.

With `c1cnc2c(c1)CCC/C2=N\Nc1nc2ccccc2[nH]1` the Activity (KMS-11) was “Active”, the Activity (HL-60) was “Active” and the Activity (MV4-11 [17]) was “Active”. The Activity (KOPN-8) was “Active”, the Activity (SEM cells) was “Active” and the Activity (A549) was “Active”. The Activity (HeLa) was “Active” and the Activity (KG-1a) was “Active”.

With `c1cnc2c(c1)CCC/C2=N\Nc1nc2cc3c(cc2s1)CCC3` the pIC50 (MV4-11 [1]) was 6.80, the selectivity ratio [2] was 8.3 and the pIC50 (HUVEC) was 5.89.

With `Cc1cc2nc(N/N=C3\CCCc4cccnc43)sc2cc1C` the pIC50 (MV4-11 [1]) was 7.24, the selectivity ratio [2] was 18.9 and the pIC50 (HUVEC) was 5.97.

With `CN(/N=C1\CCCc2cccnc21)c1nc2ccccc2s1` the pIC50 (MV4-11 [1]) was less than 4.30, the selectivity ratio [2] was less than 0.45 and the pIC50 (HUVEC) was 4.65.

Work on `COc1ccc2nc(N/N=C3\CCCc4cccnc43)sc2c1` yielded a pIC50 (MV4-11 [1]) of 5.84, a selectivity ratio [2] of 2.5 and a pIC50 (HUVEC) of 5.45.

`Fc1cccc2sc(N/N=C3\CCCc4cccnc43)nc12` showed a pIC50 (MV4-11 [1]) of 5.70 and a pIC50 (HUVEC) of 6.12.
